Measurements gathered from unrelated publications.
Each line is one published result; the experiments were not run side by side.
Target: Serine/threonine-protein kinase PRP4 homolog (PRPF4B, Homo sapiens, UniProt Q13523)

Compound	assay	conditions	remaining binding [%]
Cc1cnc(Nc2ccc(C(=O)N3CCC(N4CCCC4)CC3)cc2)nc1-c1cc2ccccc2s1	binding, competition with immobilised ligand	1 µM	5.2
F[C@@H]1CCN(c2nccc(-c3cnn4ncccc34)n2)C1	binding	1 µM	100
O=C(NCCCC1CCCCC1)c1ccc(CNC(=O)c2cnn(-c3ccccc3)c2C(F)(F)F)cc1	cell-free assay, competition with immobilised ligand	0.1 µM	100
CN(c1nccc(-c2cnn3ncccc23)n1)C1CC1	binding	1 µM	100
CNC(=O)[C@@H]1CC[C@@H](n2c(-c3ccc4cnccc4c3)nc3ccc(C(=O)NCc4cccc(C(N)=O)c4)cc32)C1	binding, competition with immobilised ligand	1 µM	100
COc1ncc2cc3ccccc3nc2c1C#N	cell-free assay, competition with immobilised ligand	5 µM	100
C=CC(=O)N1CCC(C(=O)NCC(=O)N2CCN(c3nc(-c4cnc(N)nc4C(F)F)nc(N4CCOCC4)n3)CC2)CC1	binding, competition with immobilised ligand	1 µM	100
C[C@H]1CCN(c2nccc(-c3cnn4ncccc34)n2)C1	binding	1 µM	53
Cc1nn(C)cc1-c1nc2c(N3CCN(Cc4ccc(Cl)cc4)CC3)c(Cl)cnc2[nH]1	binding, competition with immobilised ligand	1 µM	100
O=c1nc(-c2ccccn2)sc2ccccc12	binding, competition with immobilised ligand	1 µM	71
Cc1cnn2ncc(-c3ccnc(N(C)C)n3)c2c1	binding	1 µM	94
O=C(Nc1c[nH]nc1C(=O)NC1CCNCC1)c1cc(F)cc(F)c1	binding, competition with immobilised ligand	1 µM	82
CS(=O)(=O)N1CCCC(NC(=O)[C@H](CCC2CCCCC2)NC(=O)c2ccc(CNc3ncnc4c3nnn4-c3ccccc3)cc2)C1 (stereo partly shown)	cell-free assay, competition with immobilised ligand	0.1 µM	60
O=C(NCCCN1CCOCC1)c1ccc(Nc2ncc(Cl)c(-c3ccc(Cl)s3)n2)cc1	binding, competition with immobilised ligand	1 µM	22
CN1CCN(c2cnc3c(C4CCN(C(=O)c5ccc(OC(F)(F)F)cc5N)CC4)ncnc3c2)CC1	cell-free assay, competition with immobilised ligand	1 µM	100
CN(CCCC(F)(F)F)c1nccc(-c2cnn3ncccc23)n1	binding	1 µM	100
O=C(NCc1ncc(C(F)(F)F)cc1Cl)c1ccc2c(c1)C1(CCS(=O)(=O)CC1)[C@@H](C1CC1)N2S(=O)(=O)c1ccc(F)cc1	cell-free assay, competition with immobilised ligand	1 µM	84
CN(C)c1nccc(-c2cnn3ncccc23)n1	binding	1 µM	86
Cc1c(NC(=O)c2cc(C(N)=O)nc3cc(F)ccc23)c(C(F)(F)F)nn1Cc1ccc(C(C)(C)C)cc1	cell-free assay, competition with immobilised ligand	1 µM	73
N[C@@H]1CCN(c2nccc(-c3cnn4ncccc34)n2)C1	binding	1 µM	100
Cc1nccc(COC(=O)N2C[C@@H]3[C@@H](CNC(=O)c4ccc5[nH]nnc5c4)[C@@H]3C2)n1	cell-free assay, competition with immobilised ligand	1 µM	95
O=C(c1ccc(Nc2ncc(Cl)c(-c3ccc(Cl)s3)n2)cc1)N1CCC(N2CCCC2)CC1	binding, competition with immobilised ligand	1 µM	19
